Active and inactive are the calls of the source. The calls are words filed in the database; no cut-off is given here.
Tests used:
SF-295 = assay: Cytotoxicity against human SF-295 assessed as growth inhibition at 10 uM by NCI protocol relative to control; assay type: functional; conditions: read-out: GI
Outline: (§1)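 Run by NCI as a single-dose screen at 10 μM across the sixty-cell-line panel, which covers nine human tumour tissue types. The read-out is percent growth inhibition of treated cells relative to untreated cells.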

LOX IMVI = assay: Cytotoxicity against human LOX IMVI assessed as growth inhibition at 10 uM by NCI protocol relative to control; assay type: functional; conditions: read-out: GI; outline: as §1
NCI-H23 = assay: Cytotoxicity against human NCI-H23 assessed as growth inhibition at 10 uM by NCI protocol relative to control; assay type: functional; conditions: read-out: GI; outline: as §1
NCI-H460 = assay: Cytotoxicity against human NCI-H460 assessed as growth inhibition at 10 uM by NCI protocol relative to control; assay type: functional; conditions: read-out: GI; outline: as §1
HOP-92 = assay: Cytotoxicity against human HOP-92 assessed as growth inhibition at 10 uM by NCI protocol relative to control; assay type: functional; conditions: read-out: GI; outline: as §1
T47D [1] = assay: Cytotoxicity against human T47D cells assessed as reduction in cell viability after 3 hrs by MTT assay
MDA-MB-435 = assay: Cytotoxicity against human MDA-MB-435 assessed as growth inhibition at 10 uM by NCI protocol relative to control; assay type: functional, cell-based; outline: as §1
SN12C = assay: Cytotoxicity against human SN12C assessed as growth inhibition at 10 uM by NCI protocol relative to control; assay type: functional; conditions: read-out: GI
Outline: (§2)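 Run by the NCI under its standard protocol: one dose of 10 μM against a sixty-line panel from nine human tumour tissues. Result given as percent growth inhibition of treated cells relative to untreated cells.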

BT-549 = assay: Cytotoxicity against human BT-549 assessed as growth inhibition at 10 uM by NCI protocol relative to control; assay type: functional; conditions: read-out: GI; outline: as §1
MDA-MB-231 = assay: Cytotoxicity against human MDA-MB-231 assessed as growth inhibition at 10 uM by NCI protocol relative to control; assay type: functional; conditions: read-out: GI; outline: as §1
MDA-MB-468 = assay: Cytotoxicity against human MDA-MB-468 assessed as growth inhibition at 10 uM by NCI protocol relative to control; assay type: functional; conditions: read-out: GI; outline: as §1
ACHN = assay: Cytotoxicity against human ACHN assessed as growth inhibition at 10 uM by NCI protocol relative to control; assay type: functional; conditions: read-out: GI; outline: as §1
SNB-19 = assay: Cytotoxicity against human SNB-19 assessed as growth inhibition at 10 uM by NCI protocol relative to control; assay type: functional; conditions: read-out: GI; outline: as §2
CCRF-CEM = assay: Cytotoxicity against human CCRF-CEM assessed as growth inhibition at 10 uM by NCI protocol relative to control; assay type: functional; conditions: read-out: GI; outline: as §1
HCT-116 = assay: Cytotoxicity against human HCT-116 assessed as growth inhibition at 10 uM by NCI protocol relative to control; assay type: functional; conditions: read-out: GI; outline: as §1
NCI-H226 = assay: Cytotoxicity against human NCI-H226 assessed as growth inhibition at 10 uM by NCI protocol relative to control; assay type: functional; conditions: read-out: GI; outline: as §1
EKVX = assay: Cytotoxicity against human EKVX assessed as growth inhibition at 10 uM by NCI protocol relative to control; assay type: functional; conditions: read-out: GI; outline: as §1
IGROV-1 = assay: Cytotoxicity against human IGROVI assessed as growth inhibition at 10 uM by NCI protocol relative to control; assay type: functional; conditions: read-out: GI; outline: as §1
SF-268 = assay: Cytotoxicity against human SF-268 assessed as growth inhibition at 10 uM by NCI protocol relative to control; assay type: functional; conditions: read-out: GI; outline: as §1
HL-60 = assay: Cytotoxicity against human HL60 assessed as growth inhibition at 10 uM by NCI protocol relative to control; assay type: functional; conditions: read-out: GI; outline: as §1
RPMI-8226 = assay: Cytotoxicity against human RPMI-8226 assessed as growth inhibition at 10 uM by NCI protocol relative to control; assay type: functional; outline: as §1
T47D [2] = assay: Cytotoxicity against human T-47D assessed as growth inhibition at 10 uM by NCI protocol relative to control; assay type: functional; conditions: read-out: GI; outline: as §2
MOLT-4 = assay: Cytotoxicity against human MOLT-4 assessed as growth inhibition at 10 uM by NCI protocol relative to control; assay type: functional; conditions: read-out: GI; outline: as §1
PC-3 = assay: Cytotoxicity against human PC3 assessed as growth inhibition at 10 uM by NCI protocol relative to control; assay type: functional; conditions: read-out: GI; outline: as §1
UACC-62 = assay: Cytotoxicity against human UACC-62 assessed as growth inhibition at 10 uM by NCI protocol relative to control; assay type: functional; conditions: read-out: GI; outline: as §2
A549 = assay: Cytotoxicity against human A549 assessed as growth inhibition at 10 uM by NCI protocol relative to control; assay type: functional; conditions: read-out: GI; outline: as §1
RXF 393 = assay: Cytotoxicity against human RXF 393 assessed as growth inhibition at 10 uM by NCI protocol relative to control; assay type: functional; conditions: read-out: GI; outline: as §1
A498 = assay: Cytotoxicity against human A498 assessed as growth inhibition at 10 uM by NCI protocol relative to control; assay type: functional; conditions: read-out: GI; outline: as §1
HCT-15 = assay: Cytotoxicity against human HCT-15 assessed as growth inhibition at 10 uM by NCI protocol relative to control; assay type: functional; conditions: read-out: GI; outline: as §1
UO-31 = assay: Cytotoxicity against human UO31 assessed as growth inhibition at 10 uM by NCI protocol relative to control; assay type: functional; conditions: read-out: GI; outline: as §2
K562 = assay: Cytotoxicity against human K-562 assessed as growth inhibition at 10 uM by NCI protocol relative to control; assay type: functional; conditions: read-out: GI; outline: as §1
NCI-H522 = assay: Cytotoxicity against human NCI-H522 assessed as growth inhibition at 10 uM by NCI protocol relative to control; assay type: functional; conditions: read-out: GI; outline: as §1
SK-MEL-5 = assay: Cytotoxicity against human SK-MEL-5 assessed as growth inhibition at 10 uM by NCI protocol relative to control; assay type: functional; conditions: read-out: GI; outline: as §1
MCF7 = assay: Cytotoxicity against human MCF7 assessed as growth inhibition at 10 uM by NCI protocol relative to control; assay type: functional; conditions: read-out: GI; outline: as §1

## Cc1ccc(-c2csc(NC(=O)CN3CCN(c4cc(=O)n(-c5ccccc5)c5ccccc45)CC3)n2)cc1
SF-295
  inhibition of growth at 10 µM: 14.4%
LOX IMVI
  inhibition of growth at 10 µM: 12.2%
NCI-H23
  inhibition of growth at 10 µM: 29.7%
NCI-H460
  inhibition of growth at 10 µM: 11.1%
HOP-92
  inhibition of growth at 10 µM: 13.8%
T47D [1]
  IC50: 16.5 µM
MDA-MB-435
  growth inhibition (GI): inactive
SN12C
  inhibition of growth at 10 µM: 13.1%
BT-549
  inhibition of growth at 10 µM: 14.4%
MDA-MB-231
  inhibition of growth at 10 µM: 17.4%
MDA-MB-468
  inhibition of growth at 10 µM: 30.2%
ACHN
  inhibition of growth at 10 µM: 15.1%
SNB-19
  inhibition of growth at 10 µM: 21.8%
CCRF-CEM
  inhibition of growth at 10 µM: 14.8%
HCT-116
  inhibition of growth at 10 µM: 20.2%
NCI-H226
  inhibition of growth at 10 µM: 17.3%
EKVX
  inhibition of growth at 10 µM: 26.5%
IGROV-1
  inhibition of growth at 10 µM: 20.2%
SF-268
  inhibition of growth at 10 µM: 13.4%
HL-60
  inhibition of growth at 10 µM: 19.9%
RPMI-8226
  growth inhibition (GI): inactive
T47D [2]
  inhibition of growth at 10 µM: 40.9%
MOLT-4
  inhibition of growth at 10 µM: 32.2%
PC-3
  inhibition of growth at 10 µM: 23.1%
UACC-62
  inhibition of growth at 10 µM: 20.1%
A549
  inhibition of growth at 10 µM: 12%
RXF 393
  inhibition of growth at 10 µM: 13.2%
A498
  inhibition of growth at 10 µM: 18.6%
HCT-15
  inhibition of growth at 10 µM: 26%
UO-31
  inhibition of growth at 10 µM: 27%
K562
  inhibition of growth at 10 µM: 49.3%
NCI-H522
  inhibition of growth at 10 µM: 22.9%
SK-MEL-5
  inhibition of growth at 10 µM: 13.5%
MCF7
  inhibition of growth at 10 µM: 13.5%

Source: ChEMBL document CHEMBL4819122, “Novel 4-(piperazin-1-yl)quinolin-2(1H)-one bearing thiazoles with antiproliferative activity through VEGFR-2-TK inhibition” (Bioorg Med Chem, 2021)
